The values below come from ChEMBL document CHEMBL2331528, “Design and synthesis of bicyclic pyrazinone and pyrimidinone amides as potent TF-FVIIa inhibitors” (Bioorg Med Chem Lett, 2013).

Data set [1] concerns the target Coagulation factor VII/tissue factor (Homo sapiens, UniProt P08709). Nature of the data set: Inhibition of tissue factor-factor 7a (unknown origin) interaction by chromogenic substrate assay. Format: protein-complex assay. In outline: (§1)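 Ki from chromogenic substrate assays at 25 °C; n = 2.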
For data set [2], the species on record is Homo sapiens. The data set is described as follows: Selectivity ratio of Ki for trypsin (unknown origin) to Ki for tissue factor-factor 7a (unknown origin) interaction.
In data set [3] the test system is Plasma. The data set is described as follows: Fraction unbound in human plasma. Format: ADME, cell-free.
For data set [4], the system named is Plasma. Nature of the data set: Anticoagulant activity in factor 7 deficient human plasma assessed as concentration required to prothrombin time. Format: functional.
In the next data set the target is Prothrombin (Homo sapiens, UniProt P00734). Nature of the data set: Inhibition of thrombin (unknown origin) by chromogenic substrate assay. In outline:
as §1

The next data set concerns the target Coagulation factor X (Homo sapiens, UniProt P00742). Nature of the data set: Inhibition of factor-10a (unknown origin) by chromogenic substrate assay. In outline:
as §1

The species entered for data set [5] is Homo sapiens. Nature of the data set: Selectivity ratio of Ki for factor-10a (unknown origin) to Ki for tissue factor-factor 7a (unknown origin) interaction.
Data set [6] is filed under the species Homo sapiens. The data set is described as follows: Selectivity ratio of Ki for factor-11a (unknown origin) to Ki for tissue factor-factor 7a (unknown origin) interaction.
For data set [7], the species on record is Homo sapiens. The data set is described as follows: Selectivity ratio of Ki for thrombin (unknown origin) to Ki for tissue factor-factor 7a (unknown origin) interaction.
The species named for data set [8] is Homo sapiens. The data set is described as follows: Selectivity ratio of Ki for factor-9a (unknown origin) to Ki for tissue factor-factor 7a (unknown origin) interaction.
The species named for data set [9] is Homo sapiens. Nature of the data set: Selectivity ratio of Ki for plasma kallikrein (unknown origin) to Ki for tissue factor-factor 7a (unknown origin) interaction.

Sequence of Coagulation factor X (P00742 41-179 limits assumed): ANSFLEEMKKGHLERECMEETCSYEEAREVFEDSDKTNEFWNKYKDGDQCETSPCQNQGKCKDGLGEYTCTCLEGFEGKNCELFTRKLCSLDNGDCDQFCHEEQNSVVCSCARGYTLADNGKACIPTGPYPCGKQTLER
Sequence of Coagulation factor X (P00742 235-488 limits assumed): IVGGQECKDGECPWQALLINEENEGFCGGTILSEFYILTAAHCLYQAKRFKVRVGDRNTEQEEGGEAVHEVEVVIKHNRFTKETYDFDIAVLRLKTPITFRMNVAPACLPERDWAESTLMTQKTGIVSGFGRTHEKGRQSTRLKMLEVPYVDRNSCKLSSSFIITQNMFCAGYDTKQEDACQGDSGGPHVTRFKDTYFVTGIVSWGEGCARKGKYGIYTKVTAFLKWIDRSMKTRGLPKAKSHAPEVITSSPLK
Sequence of Coagulation factor VII/tissue factor (P08709 61-212 limits assumed): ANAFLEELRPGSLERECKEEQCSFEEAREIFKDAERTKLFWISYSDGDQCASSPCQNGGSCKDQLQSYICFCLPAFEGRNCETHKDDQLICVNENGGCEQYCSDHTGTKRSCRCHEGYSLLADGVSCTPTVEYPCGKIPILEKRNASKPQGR
Sequence of Coagulation factor VII/tissue factor (P08709 213-466 limits assumed): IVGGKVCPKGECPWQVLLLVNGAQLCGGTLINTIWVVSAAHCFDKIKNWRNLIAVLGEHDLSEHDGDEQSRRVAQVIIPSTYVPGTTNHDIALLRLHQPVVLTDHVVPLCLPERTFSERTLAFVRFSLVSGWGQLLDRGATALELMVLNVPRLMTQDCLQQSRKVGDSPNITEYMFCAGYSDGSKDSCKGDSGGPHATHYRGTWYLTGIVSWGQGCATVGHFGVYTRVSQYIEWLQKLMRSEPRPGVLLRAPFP
Sequence of Coagulation factor VII/tissue factor (P13726 33-295 partner limits assumed): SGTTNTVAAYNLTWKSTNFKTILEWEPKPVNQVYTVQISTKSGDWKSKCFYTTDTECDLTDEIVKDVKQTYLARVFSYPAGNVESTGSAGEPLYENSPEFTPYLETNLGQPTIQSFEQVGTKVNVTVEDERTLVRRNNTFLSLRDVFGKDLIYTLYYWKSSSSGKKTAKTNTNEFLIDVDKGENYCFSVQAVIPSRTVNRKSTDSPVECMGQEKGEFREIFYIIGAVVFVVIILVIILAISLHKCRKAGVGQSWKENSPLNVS

For `CCC1(CC)C[C@@H](C(=O)NCc2ccc3c(N)noc3c2)n2c1c(Cl)nc(NC1CCC1)c2=O`, in data set [1], the Ki – broadly, the dissociation constant of the complex between target and ligand, obtained from inhibition or displacement – came to 1900 nM.
On to `CCC1(CC)C[C@@H](C(=O)NCc2ccc(C(=N)N)cc2)n2c1c(Cl)nc(NC1CCC1)c2=O`, for which the Ratio Ki is < 3 in the data set filed under Homo sapiens [2]; > 160 in the data set listed under Homo sapiens [5]; > 160 in the data set listed under Homo sapiens [6]; 30 in the data set filed under Homo sapiens [7]; > 160 in the data set filed under Homo sapiens [8]; < 3 in the data set listed under Homo sapiens [9]. For the same compound, in the data set with Plasma [3], the “Cp(f)” value was 6.8%. Further, in the data set with Plasma [4], the Activity is 5.6 µM. Further, the values for the inhibition constant Ki (in data set [1]; at Prothrombin; on Coagulation factor X) were 7.3 nM, 210 nM and 3300 nM, respectively.
For the compound `CCCNc1cnc2n(c1=O)[C@H](C(=O)NCc1ccc(C(=N)N)cc1)CC2(CCC)CCC`, the Ki in [1] came out at 620 nM; at Prothrombin, 1200 nM; on Coagulation factor X it was 3600 nM.
`Cc1ccc(CNc2nc(Cl)c3n(c2=O)[C@H](C(=O)NCc2ccc(C(=N)N)cc2)CC3(C)C)o1`: the Ki in data set [1] was 190 nM.
As for `C[C@@]1(CO)C[C@@H](C(=O)NCc2ccc(C(=N)N)cc2)n2c1c(Cl)nc(NC1CCC1)c2=O`, the figures for the inhibition constant (Ki) (in data set [1]; at Prothrombin; on Coagulation factor X) were 72 nM, > 15000 nM and > 15000 nM, respectively.
As for `N=C(N)c1ccc(CNC(=O)[C@@H]2CCc3c(Cl)nc(NC4CCC4)c(=O)n32)cc1`, the results for the inhibition constant (Ki) (in [1]; on Prothrombin; on Coagulation factor X) were 30 nM, 35 nM and > 15000 nM, respectively.
For `CC1(C)C[C@@H](C(=O)NCc2ccc(C(=N)N)cc2)n2c1c(Cl)nc(NC1CC1)c2=O`, in that order: 37 nM, 360 nM and > 15000 nM.
The like results for `CC(C)CNc1nc(Cl)c2n(c1=O)[C@H](C(=O)NCc1ccc(C(=N)N)cc1)CC2(C)C` were, in that order, 43 nM, 220 nM and > 15000 nM.
The like results for `CCCC1(CCC)C[C@@H](C(=O)NCc2ccc(C(=N)N)cc2)n2c1c(Cl)nc(NC1CCC1)c2=O` were, in that order, 28 nM, 170 nM and 550 nM.
In the case of `C[C@@]1(C(=O)NCc2ccccc2)C[C@@H](C(=O)NCc2ccc(C(=N)N)cc2)n2c1c(Cl)nc(NC1CCC1)c2=O`, the Ki in data set [1] is 560 nM; at Prothrombin it was > 15000 nM; on Coagulation factor X it was 3700 nM.
For `CCCNc1cnc2n(c1=O)[C@H](C(=O)NCc1ccc(C(=N)N)cc1)CC2(CC)CC`, in that order: 75 nM, 5200 nM and 12000 nM.
`COCC(C)Nc1nc(Cl)c2n(c1=O)[C@H](C(=O)NCc1ccc(C(=N)N)cc1)CC2(C)C` (stereo partly specified) displayed an inhibition constant Ki in [1] of 130 nM.
As to `CCCNc1cnc2n(c1=O)[C@H](C(=O)NCc1ccc(C(=N)N)cc1)C[C@@]2(C)CC`, the Ki in data set [1] is 150 nM; at Prothrombin, 2100 nM; on Coagulation factor X, > 15000 nM.
Consider `CCC1(CC)C[C@@H](C(=O)NCc2ccc3c(N)nccc3c2)n2c1c(Cl)nc(NC1CCC1)c2=O`, for which the inhibitory constant (Ki) in data set [1] came to 360 nM.
For `CC(C)Nc1nc(Cl)c2n(c1=O)[C@H](C(=O)NCc1ccc(C(=N)N)cc1)CC2(C)C`, the Ki in data set [1] is 17 nM; at Prothrombin, 130 nM; on Coagulation factor X, > 15000 nM.
For `C=CC[C@]1(C)C[C@@H](C(=O)NCc2ccc(C(=N)N)cc2)n2c1c(Cl)nc(NC1CCC1)c2=O`, in that order: 5.8 nM, 220 nM and 650 nM.
For `CCC[C@]1(C)C[C@@H](C(=O)NCc2ccc(C(=N)N)cc2)n2c1c(Cl)nc(NC1CCC1)c2=O`, in that order: 23 nM, 36 nM and 1000 nM.
For `CNC(=O)[C@]1(C)C[C@@H](C(=O)NCc2ccc(C(=N)N)cc2)n2c1c(Cl)nc(NC1CCC1)c2=O`, in that order: 2100 nM, > 15000 nM and 1100 nM.
Consider `CCC[C@@]1(C)C[C@@H](C(=O)NCc2ccc(C(=N)N)cc2)n2c1c(Cl)nc(NC1CCC1)c2=O`, for which the inhibition constant (Ki) in data set [1] was determined as 21 nM; at Prothrombin, 110 nM; at Coagulation factor X, 2200 nM.
The compound `CC(Nc1nc(Cl)c2n(c1=O)[C@H](C(=O)NCc1ccc(C(=N)N)cc1)CC2(C)C)C(C)(C)C` (stereo partly specified) registered a Ki in data set [1] of 84 nM.
In the case of `CC1(C)C[C@@H](C(=O)NCc2ccc(C(=N)N)cc2)n2c1c(Cl)nc(NC1CCCC1)c2=O`, the Ki was 60 nM in data set [1], 160 nM on Prothrombin and > 15000 nM at Coagulation factor X.
In turn, `CCC1(CC)C[C@@H](C(=O)NCc2ccc(CN)cc2)n2c1c(Cl)nc(NC1CCC1)c2=O` displayed a Ki in data set [1] of 300 nM.
On to `CC(C)(C)Nc1nc(Cl)c2n(c1=O)[C@H](C(=O)NCc1ccc(C(=N)N)cc1)CC2(C)C`, for which the inhibition constant Ki came out at 68 nM in data set [1], 220 nM at Prothrombin and 2800 nM on Coagulation factor X.
The like results for `CCCNc1cnc2n(c1=O)[C@H](C(=O)NCc1ccc(C(=N)N)cc1)CC2(C)C` were, in that order, 290 nM, 1800 nM and > 15000 nM.
For `CC(C)(C)OC(=O)CNc1nc(Cl)c2n(c1=O)[C@H](C(=O)NCc1ccc(C(=N)N)cc1)CC2(C)C`, the Ki came to 132 nM in data set [1] and 32 nM on Prothrombin.
Turning to `CC1(C)C[C@@H](C(=O)NCc2ccc(C(=N)N)cc2)n2c1c(Cl)nc(NC1CCC1)c2=O`, the Ki was 23 nM in [1], 200 nM on Prothrombin and > 15000 nM at Coagulation factor X.
For `CNc1nc(Cl)c2n(c1=O)[C@H](C(=O)NCc1ccc(C(=N)N)cc1)CC2(C)C`, in that order: 24 nM, 230 nM and > 15000 nM.
For `N=C(N)c1ccc(CNC(=O)[C@@H]2CC3(CCCC3)c3c(Cl)nc(NC4CCC4)c(=O)n32)cc1`, in that order: 99 nM, 78 nM and > 15000 nM.
For `CCNc1nc(Cl)c2n(c1=O)[C@H](C(=O)NCc1ccc(C(=N)N)cc1)CC2(C)C`, in that order: 19 nM, 260 nM and > 15000 nM.
Turning to `CC1(C)C[C@@H](C(=O)NCc2ccc(C(=N)N)cc2)n2c1c(Cl)nc(NC1(CO)CCCC1)c2=O`, the Ki is 70 nM in data set [1], 380 nM at Prothrombin and > 15000 nM at Coagulation factor X.
For `CC1(C)C[C@@H](C(=O)NCc2ccc(C(=N)N)cc2)n2c1c(Cl)nc(NCC1CCCCC1)c2=O`, in that order: 76 nM, 220 nM and > 15000 nM.
For `CCCNc1cnc2n(c1=O)[C@H](C(=O)NCc1ccc(C(=N)N)cc1)CC2`, in that order: 186 nM, 150 nM and > 15000 nM.
